Reference: ChEMBL document CHEMBL3407339, “A novel series of thiazolyl-pyrazoline derivatives: synthesis and evaluation of antifungal activity, cytotoxicity and genotoxicity” (Eur J Med Chem, 2015)
Converted amounts (≈) assume the structure as drawn.

Test system: Salmonella typhimurium
Assay: Mutagenicity in Salmonella typhimurium TA98 at 2.5 mg/ml after 48 hrs by AMES MPF assay in presence of Sprague-Dawley rat liver microsomal S9 fraction relative to baseline
Type: toxicity, organism-based
Details: salmonella enterica subsp. enterica serovar typhimurium
Method in brief: (§1)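 Ames MPF fluctuation test with TA98/TA100. Overnight cultures (37 °C, 14–16 h) mixed with exposure medium; ±Aroclor-1254-induced rat liver S9 (final 4.5% v/v). Compounds in DMSO, 0.156–5 mg/mL. 90 min exposure at 37 °C, then indicator medium; 48 wells per concentration, 48 h at 37 °C, in triplicate. Yellow wells counted; fold induction over baseline (mean + 1 SD of zero-dose control).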

Row | Compound | fold change (FC)
1 | Cc1ccc(C2=NN(c3nc(-c4ccc(S(C)(=O)=O)cc4)cs3)C(c3ccc(F)cc3)C2)s1 (stereo not drawn) | 1.36

Test system: Salmonella typhimurium
Assay: Mutagenicity in Salmonella typhimurium TA100 at 0.156 mg/ml after 48 hrs by AMES MPF assay in absence of Sprague-Dawley rat liver microsomal S9 fraction relative to baseline
Type: toxicity, organism-based
Details: salmonella enterica subsp. enterica serovar typhimurium
Method in brief: as §1

Row | Compound | fold change (FC)
2 | Cc1ccc(C2=NN(c3nc(-c4ccc(S(C)(=O)=O)cc4)cs3)C(c3ccc(F)cc3)C2)s1 (stereo not drawn) | 0.78

Test system: Aspergillus flavus
Assay: Antifungal activity against Aspergillus flavus NRRL 980 after 72 hrs by broth microdilution assay
Type: functional
Details: NRRL 980, 72 h
Method in brief: (§2)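 Compounds dissolved in DMSO, diluted in sterile distilled water from 4 to 0.0039 mg/mL. Molds grown on PDA at 25 °C for 5 days, suspended in double-strength PDB at 10⁵ spores/mL. Incubated at 25 °C for 72 h; mycelial growth read under stereo microscope. MIC = lowest concentration inhibiting visible growth. Ketoconazole reference.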

Row | Compound | MIC [µg/mL]
3 | Cc1ccc(C2=NN(c3nc(-c4ccc(S(C)(=O)=O)cc4)cs3)C(c3ccc(F)cc3)C2)s1 (stereo not drawn) | 125 (≈ 251 µM)

Test system: Candida albicans
Assay: Antifungal activity against Candida albicans ATCC 90028 after 48 hrs by broth microdilution assay
Type: functional
Details: ATCC 90028, 48 h
Method in brief: (§3)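 Broth microdilution of DMSO stocks serially diluted in sterile water (4 to 0.0039 mg/mL). Yeasts grown on SDA at 37 °C for 24 h, suspended in double-strength PDB at 10⁵ spores/mL. Incubated at 37 °C for 48 h, then sprayed with 0.5% aqueous TTC. MIC = lowest concentration inhibiting visible growth. Ketoconazole reference.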

Row | Compound | MIC [µg/mL]
4 | Cc1ccc(C2=NN(c3nc(-c4ccc(S(C)(=O)=O)cc4)cs3)C(c3ccc(F)cc3)C2)s1 (stereo not drawn) | 250 (≈ 502 µM)

Test system: Fusarium solani
Assay: Antifungal activity against Fusarium solani NRRL 13414 after 72 hrs by broth microdilution assay
Type: functional
Details: NRRL 13414, 72 h
Method in brief: as §2

Row | Compound | MIC [µg/mL]
5 | Cc1ccc(C2=NN(c3nc(-c4ccc(S(C)(=O)=O)cc4)cs3)C(c3ccc(F)cc3)C2)s1 (stereo not drawn) | 250 (≈ 502 µM)

Test system: Salmonella typhimurium
Assay: Mutagenicity in Salmonella typhimurium TA98 at 2.5 mg/ml after 48 hrs by AMES MPF assay in absence of Sprague-Dawley rat liver microsomal S9 fraction relative to baseline
Type: toxicity, organism-based
Details: salmonella enterica subsp. enterica serovar typhimurium
Method in brief: as §1

Row | Compound | fold change (FC)
6 | Cc1ccc(C2=NN(c3nc(-c4ccc(S(C)(=O)=O)cc4)cs3)C(c3ccc(F)cc3)C2)s1 (stereo not drawn) | 0.67

Test system: Salmonella typhimurium
Assay: Mutagenicity in Salmonella typhimurium TA100 at 0.625 mg/ml after 48 hrs by AMES MPF assay in absence of Sprague-Dawley rat liver microsomal S9 fraction relative to baseline
Type: toxicity, organism-based
Details: salmonella enterica subsp. enterica serovar typhimurium
Method in brief: as §1

Row | Compound | fold change (FC)
7 | Cc1ccc(C2=NN(c3nc(-c4ccc(S(C)(=O)=O)cc4)cs3)C(c3ccc(F)cc3)C2)s1 (stereo not drawn) | 0.99

Test system: Aspergillus niger
Assay: Antifungal activity against Aspergillus niger ATCC 1094 after 72 hrs by broth microdilution assay
Type: functional
Details: ATCC 1094, 72 h
Method in brief: as §2

Row | Compound | MIC [µg/mL]
8 | Cc1ccc(C2=NN(c3nc(-c4ccc(S(C)(=O)=O)cc4)cs3)C(c3ccc(F)cc3)C2)s1 (stereo not drawn) | 250 (≈ 502 µM)

Test system: Salmonella typhimurium
Assay: Mutagenicity in Salmonella typhimurium TA98 at 1.25 mg/ml after 48 hrs by AMES MPF assay in presence of Sprague-Dawley rat liver microsomal S9 fraction relative to baseline
Type: toxicity, organism-based
Details: salmonella enterica subsp. enterica serovar typhimurium
Method in brief: as §1

Row | Compound | fold change (FC)
9 | Cc1ccc(C2=NN(c3nc(-c4ccc(S(C)(=O)=O)cc4)cs3)C(c3ccc(F)cc3)C2)s1 (stereo not drawn) | 0.95

Test system: not listed separately
Assay: Cytotoxicity against mouse NIH/3T3 cells after 24 hrs by XTT assay
Type: cell-based
Details: NIH3T3, 24 h
Method in brief: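 A549 cells in RPMI and NIH/3T3 cells in DMEM, each with fetal calf serum, antibiotics and 7.5% NaHCO₃, at 37 °C, 5% CO₂. Seeded at 20,000 cells/well, 24 h, then compounds added in medium at 500–3.9 doses (final DMSO <0.1%) for 24 h. XTT read after 3 h at 480 nm (ref 680 nm). IC₅₀ by non-linear regression; triplicates; cisplatin control.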

Row | Compound | IC50 [µg/mL]
10 | Cc1ccc(C2=NN(c3nc(-c4ccc(S(C)(=O)=O)cc4)cs3)C(c3ccc(F)cc3)C2)s1 (stereo not drawn) | 374 (≈ 751 µM)

Test system: Salmonella typhimurium
Assay: Mutagenicity in Salmonella typhimurium TA98 at 0.156 mg/ml after 48 hrs by AMES MPF assay in presence of Sprague-Dawley rat liver microsomal S9 fraction relative to baseline
Type: toxicity, organism-based
Details: salmonella enterica subsp. enterica serovar typhimurium
Method in brief: as §1

Row | Compound | fold change (FC)
11 | Cc1ccc(C2=NN(c3nc(-c4ccc(S(C)(=O)=O)cc4)cs3)C(c3ccc(F)cc3)C2)s1 (stereo not drawn) | 0.41

Test system: Nakaseomyces glabratus
Assay: Antifungal activity against Candida glabrata clinical isolate after 48 hrs by broth microdilution assay
Type: functional
Details: not given
Method in brief: as §3

Row | Compound | MIC [µg/mL]
12 | Cc1ccc(C2=NN(c3nc(-c4ccc(S(C)(=O)=O)cc4)cs3)C(c3ccc(F)cc3)C2)s1 (stereo not drawn) | 125 (≈ 251 µM)

Test system: Salmonella typhimurium
Assay: Mutagenicity in Salmonella typhimurium TA100 at 0.3125 mg/ml after 48 hrs by AMES MPF assay in presence of Sprague-Dawley rat liver microsomal S9 fraction relative to baseline
Type: toxicity, organism-based
Details: salmonella enterica subsp. enterica serovar typhimurium
Method in brief: as §1

Row | Compound | fold change (FC)
13 | Cc1ccc(C2=NN(c3nc(-c4ccc(S(C)(=O)=O)cc4)cs3)C(c3ccc(F)cc3)C2)s1 (stereo not drawn) | 0.73

Test system: Pichia kudriavzevii
Assay: Antifungal activity against Candida krusei NRLL Y 7179 after 48 hrs by broth microdilution assay
Type: functional
Details: NRLL Y 7179, 48 h
Method in brief: as §3

Row | Compound | MIC [µg/mL]
14 | Cc1ccc(C2=NN(c3nc(-c4ccc(S(C)(=O)=O)cc4)cs3)C(c3ccc(F)cc3)C2)s1 (stereo not drawn) | 250 (≈ 502 µM)

Test system: Candida tropicalis
Assay: Antifungal activity against Candida tropicalis NRLL Y 12968 after 48 hrs by broth microdilution assay
Type: functional
Details: NRLL Y 12968, 48 h
Method in brief: as §3

Row | Compound | MIC [µg/mL]
15 | Cc1ccc(C2=NN(c3nc(-c4ccc(S(C)(=O)=O)cc4)cs3)C(c3ccc(F)cc3)C2)s1 (stereo not drawn) | 250 (≈ 502 µM)

Test system: Salmonella typhimurium
Assay: Mutagenicity in Salmonella typhimurium TA98 at 1.25 mg/ml after 48 hrs by AMES MPF assay in absence of Sprague-Dawley rat liver microsomal S9 fraction relative to baseline
Type: toxicity, organism-based
Details: salmonella enterica subsp. enterica serovar typhimurium
Method in brief: as §1

Row | Compound | fold change (FC)
16 | Cc1ccc(C2=NN(c3nc(-c4ccc(S(C)(=O)=O)cc4)cs3)C(c3ccc(F)cc3)C2)s1 (stereo not drawn) | 0.89

Test system: Salmonella typhimurium
Assay: Mutagenicity in Salmonella typhimurium TA98 at 5 mg/ml after 48 hrs by AMES MPF assay in absence of Sprague-Dawley rat liver microsomal S9 fraction relative to baseline
Type: toxicity, organism-based
Details: salmonella enterica subsp. enterica serovar typhimurium
Method in brief: as §1

Row | Compound | fold change (FC)
17 | Cc1ccc(C2=NN(c3nc(-c4ccc(S(C)(=O)=O)cc4)cs3)C(c3ccc(F)cc3)C2)s1 (stereo not drawn) | 0.89

Test system: Salmonella typhimurium
Assay: Mutagenicity in Salmonella typhimurium TA100 at 0.156 mg/ml after 48 hrs by AMES MPF assay in presence of Sprague-Dawley rat liver microsomal S9 fraction relative to baseline
Type: toxicity, organism-based
Details: salmonella enterica subsp. enterica serovar typhimurium
Method in brief: as §1

Row | Compound | fold change (FC)
18 | Cc1ccc(C2=NN(c3nc(-c4ccc(S(C)(=O)=O)cc4)cs3)C(c3ccc(F)cc3)C2)s1 (stereo not drawn) | 0.73
